Screens as filed in PubChem BioAssay.
In the library only some 2.9% were active in any assay of this set; here they are far more common.
Apaf-1 inh: inhibitors of human Apaf-1 apoptosome | inhibition, % at 20 µM | O14727 | actives 0.71% (n = 330,000) | AID 489030 | reconstituted apoptosome caspase-3 activity, DEVD-Rh110 fluorescence; active means inhibition of at least 40% at 20 µM
Target sequence (O14727 whole entry, looked up): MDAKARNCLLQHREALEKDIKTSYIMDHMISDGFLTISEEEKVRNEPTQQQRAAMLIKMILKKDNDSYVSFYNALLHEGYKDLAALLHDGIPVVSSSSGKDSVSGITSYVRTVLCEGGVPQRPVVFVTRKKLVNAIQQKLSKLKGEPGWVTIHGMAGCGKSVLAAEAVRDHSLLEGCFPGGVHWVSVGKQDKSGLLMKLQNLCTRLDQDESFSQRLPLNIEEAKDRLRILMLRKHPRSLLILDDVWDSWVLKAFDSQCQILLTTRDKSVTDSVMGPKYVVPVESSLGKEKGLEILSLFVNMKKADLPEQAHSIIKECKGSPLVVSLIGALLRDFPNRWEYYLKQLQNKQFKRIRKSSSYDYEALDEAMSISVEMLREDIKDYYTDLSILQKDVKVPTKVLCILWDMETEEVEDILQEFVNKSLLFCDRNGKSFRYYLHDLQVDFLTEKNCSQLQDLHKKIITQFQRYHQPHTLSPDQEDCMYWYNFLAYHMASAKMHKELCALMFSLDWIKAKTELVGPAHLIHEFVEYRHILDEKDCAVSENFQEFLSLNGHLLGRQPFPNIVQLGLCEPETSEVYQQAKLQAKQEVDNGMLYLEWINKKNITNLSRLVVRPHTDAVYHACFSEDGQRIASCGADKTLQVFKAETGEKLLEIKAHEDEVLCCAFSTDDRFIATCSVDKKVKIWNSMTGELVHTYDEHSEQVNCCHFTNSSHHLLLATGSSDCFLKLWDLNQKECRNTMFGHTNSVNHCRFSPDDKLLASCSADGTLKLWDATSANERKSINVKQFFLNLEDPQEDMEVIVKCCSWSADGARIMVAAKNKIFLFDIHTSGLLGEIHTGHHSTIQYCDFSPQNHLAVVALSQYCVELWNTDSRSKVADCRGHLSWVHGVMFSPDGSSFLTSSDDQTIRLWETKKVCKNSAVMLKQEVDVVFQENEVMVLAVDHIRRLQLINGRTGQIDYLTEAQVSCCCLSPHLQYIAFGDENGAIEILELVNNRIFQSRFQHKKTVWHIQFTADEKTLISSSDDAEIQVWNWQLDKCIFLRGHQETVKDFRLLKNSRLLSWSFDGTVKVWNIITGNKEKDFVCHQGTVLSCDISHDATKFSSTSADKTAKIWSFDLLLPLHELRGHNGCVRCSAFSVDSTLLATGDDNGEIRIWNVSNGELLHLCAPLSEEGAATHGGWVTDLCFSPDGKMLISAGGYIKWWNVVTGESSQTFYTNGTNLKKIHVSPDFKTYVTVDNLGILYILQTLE
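System: Apoptosome proteins | Medium: Hepes pH 7.5 with detergent and BSA | Also added: Cytochrome c trigger plus (Z-DEVD)2-Rh110 caspase-3 substrate | Incubation: 30 min compound preincubation, 50 min activation, room temperature | Detection: Rhodamine 110 fluorescence at Ex 480/Em 540 nm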
MEKK3 PB1 HTS: modulators (inhibitors or enhancers) of MEK5 binding to human MEKK3 PB1 domain | Q99759 | bead-based flow cytometry, Alexa488-MEK5 binding to MEKK3; actives lie on both sides; 0 = blocked by unlabeled MEK5, 100 = vehicle | binding response (% of control), % at 10 µM | actives 1.4% (n = 290,000) | AID 1529;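 active means binding response more than 3 SD above or below the average of its plate-row segment, actives on both sides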;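 further: Alexa488 bead fluorescence after subtracting the streptavidin-only scavenger bead signal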
UBC13 polyUb: blocks human UBC13 polyubiquitin chain formation. P61088. TR-FRET. inhibition, % at 20 µM. actives 0.47% (n = 330,000); in the data active means inhibition above about 45%, passing the limit was not always enough
MEKK2 WT-MEK5: raises or lowers MEK5 binding to wildtype human MEKK2 PB1 domain; bead flow cytometry, Alexa488-MEK5 binding to MEKK2 WT; actives lie on both sides; binding response (% of control), % at 10 µM; actives 1.1% (n = 290,000); AID 1531; in the data active means binding response below about 67% or above about 130%
MEKK2mut PB1 HTS: signal of MEK5 binding to mutant human MEKK2 PB1 domain | bead flow cytometry, Alexa488-MEK5 binding to MEKK2 mutant | percent response, % at 10 µM | actives 0.35% (n = 290,000) | AID 1530; in the data active means percent response above about 24%, passing the limit was not always enough
MEKK2wt confirm: raises or lowers MEK5 binding to wildtype human MEKK2, retest. bead flow cytometry, Alexa488-MEK5 binding to MEKK2 WT; actives lie on both sides. shares compounds with MEKK3 PB1 HTS. actives 2.4% (n = 5,900). binding response (% of control), % at 10 µM; in the data active means binding response below about 16% or above about 210%; inactive means in between
MEKK2mut confirm: signal of MEK5 binding to mutant human MEKK2, retest | shares compounds with MEKK3 PB1 HTS | AID 1893 | actives 2% (n = 5,900) | percent response, % at 10 µM | bead flow cytometry, Alexa488-MEK5 binding to MEKK2 mutant; in the data active means percent response mostly above about 71%, no sharp cut-off; inactive means mostly below about 38%;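 further: higher means compound restores mutant binding toward wildtype level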
MEKK3-MEK5 inh: confirmation of inhibitors of MEK5 binding to human MEKK3; shares compounds with MEKK3 PB1 HTS; bead flow cytometry, Alexa488-MEK5 binding to MEKK3; active compounds read low; binding response (% of control), % at 10 µM; actives 1.8% (n = 5,900);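 active means binding response below 72% of control, or above a set upper limit, though filed actives all read lower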;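 further: lower values mean stronger disruption of MEK5 binding to MEKK3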
A number is an active result; [ ] = dose if it differs, or a comment.

Screening Cc1[nH]c2ccccc2c1C(=O)COC(=O)Cn1c(C)nc2ccccc21 returned Apaf-1 inh inactive, MEKK3 PB1 HTS inactive, UBC13 polyUb inactive, MEKK2 WT-MEK5 inactive and MEKK2mut PB1 HTS inactive.
`O=C(NC1CCSc2ccccc21)c1cccc([N+](=O)[O-])c1` (stereo not given) gave Apaf-1 inh inactive, MEKK3 PB1 HTS inactive, UBC13 polyUb inactive, MEKK2 WT-MEK5 inactive and MEKK2mut PB1 HTS inactive.
Screening CCOc1ccc(N2CC(C(=O)NNC(=O)c3ccc(Br)cc3)CC2=O)cc1 (stereo not given) returned Apaf-1 inh inactive and UBC13 polyUb inactive.
Screening Cc1cc(C(=O)c2ccc(Cl)cc2)c(NC(=O)CCl)s1 returned Apaf-1 inh inactive, MEKK3 PB1 HTS 135, UBC13 polyUb inactive, MEKK2 WT-MEK5 inactive, MEKK2mut PB1 HTS inactive, MEKK2wt confirm inactive, MEKK2mut confirm inactive and MEKK3-MEK5 inh inactive.
`COc1ccc(S(=O)(=O)N(C)CC(=O)Nc2ccccc2SC)cc1` gave Apaf-1 inh inactive, MEKK3 PB1 HTS inactive, UBC13 polyUb inactive, MEKK2 WT-MEK5 inactive and MEKK2mut PB1 HTS inactive.
For O=C(Nc1cc(C(F)(F)F)ccc1Cl)C(NCc1ccccc1)c1ccccc1 (stereo not given) the results were Apaf-1 inh inactive, MEKK3 PB1 HTS inactive, UBC13 polyUb inactive, MEKK2 WT-MEK5 inactive and MEKK2mut PB1 HTS inactive.
Cc1nc(-n2nnc(CO)c2CO)nc2c1CCC2 was read as Apaf-1 inh inactive, MEKK3 PB1 HTS 138.0, UBC13 polyUb inactive, MEKK2 WT-MEK5 inactive, MEKK2mut PB1 HTS inactive, MEKK2wt confirm inactive, MEKK2mut confirm inactive and MEKK3-MEK5 inh inactive.
`Cn1c(=O)n(Cc2ccc(Cl)cc2)c(=O)c2c1nc1n2CCN1Cc1ccco1` gave Apaf-1 inh inactive, MEKK3 PB1 HTS inactive, UBC13 polyUb inactive, MEKK2 WT-MEK5 inactive and MEKK2mut PB1 HTS inactive.
Screening Cc1noc(C)c1CSc1ncnc2sc3c(c12)CCC3 returned MEKK3 PB1 HTS 133.0, MEKK2 WT-MEK5 inactive, MEKK2mut PB1 HTS inactive, MEKK2wt confirm inactive, MEKK2mut confirm inactive and MEKK3-MEK5 inh inactive.
For COC(=O)c1cn(-c2nc(C)c3c(n2)CCC3)nn1 the results were Apaf-1 inh inactive, MEKK3 PB1 HTS inactive, UBC13 polyUb inactive, MEKK2 WT-MEK5 inactive and MEKK2mut PB1 HTS inactive.
`CC1=CC(=O)N(c2ccn(C)n2)C1=O` gave Apaf-1 inh inactive, MEKK3 PB1 HTS inactive, UBC13 polyUb inactive, MEKK2 WT-MEK5 inactive and MEKK2mut PB1 HTS inactive.
CCOC(=O)c1c(CSCc2ccccc2)oc2ccc(O)c(CN(C)C)c12 was read as Apaf-1 inh inactive, MEKK3 PB1 HTS inactive, UBC13 polyUb inactive, MEKK2 WT-MEK5 137.0, MEKK2mut PB1 HTS inactive, MEKK2wt confirm inactive, MEKK2mut confirm inactive and MEKK3-MEK5 inh inactive.
`CCN(CC)CCN(C(=O)c1ccccc1OC)c1nc2ccc(F)cc2s1` gave Apaf-1 inh inactive, MEKK3 PB1 HTS inactive, UBC13 polyUb inactive, MEKK2 WT-MEK5 inactive and MEKK2mut PB1 HTS inactive.
`COc1cc2nc(/C=C/c3ccc(N(C)C)cc3)sc2cc1SC` gave MEKK3 PB1 HTS inactive, MEKK2 WT-MEK5 33[inhibitor], MEKK2mut PB1 HTS inactive, MEKK2wt confirm inactive, MEKK2mut confirm inactive and MEKK3-MEK5 inh inactive.
`Cc1noc(C)c1CSc1ncnc2sc3c(c12)CCC(C)C3` (stereo not given) gave Apaf-1 inh inactive, MEKK3 PB1 HTS inactive, UBC13 polyUb inactive, MEKK2 WT-MEK5 inactive and MEKK2mut PB1 HTS inactive.
Screening CCOC(=O)c1ccc2c(c1)nc(SCC(=O)c1cc3ccccc3o1)n2CC returned Apaf-1 inh inactive, MEKK3 PB1 HTS 73.0[inhibitor], UBC13 polyUb inactive, MEKK2 WT-MEK5 55.0[inhibitor], MEKK2mut PB1 HTS inactive, MEKK2wt confirm inactive, MEKK2mut confirm inactive and MEKK3-MEK5 inh inactive.
Screening COc1ccc(/C(N)=N/OC(=O)Cc2cccs2)cc1OC returned Apaf-1 inh inactive, MEKK3 PB1 HTS 150, UBC13 polyUb inactive, MEKK2 WT-MEK5 inactive, MEKK2mut PB1 HTS inactive, MEKK2wt confirm inactive, MEKK2mut confirm inactive and MEKK3-MEK5 inh inactive.
For CC1CCCCN1S(=O)(=O)c1ccc(S(=O)(=O)NCCc2ccncc2)cc1 (stereo not given) the results were Apaf-1 inh inactive, MEKK3 PB1 HTS inactive, UBC13 polyUb inactive, MEKK2 WT-MEK5 inactive and MEKK2mut PB1 HTS inactive.
COC(=O)c1ccc2c(=O)n(CCCCCC(=O)NCc3ccc4c(c3)OCO4)c(=O)[nH]c2c1 was read as Apaf-1 inh inactive, MEKK3 PB1 HTS 65.0[inhibitor], UBC13 polyUb inactive, MEKK2 WT-MEK5 inactive, MEKK2mut PB1 HTS inactive, MEKK2wt confirm inactive, MEKK2mut confirm inactive and MEKK3-MEK5 inh inactive.
`Fc1ccc(-n2c(-c3cccs3)nc3nc4ccccc4nc32)cc1` gave Apaf-1 inh inactive, MEKK3 PB1 HTS 134.0, UBC13 polyUb inactive, MEKK2 WT-MEK5 inactive, MEKK2mut PB1 HTS inactive, MEKK2wt confirm inactive, MEKK2mut confirm inactive and MEKK3-MEK5 inh inactive.
For O=C(Cc1ccc2cccnc2c1)c1ccc(O)cc1O the results were Apaf-1 inh inactive, MEKK3 PB1 HTS 2.0[inhibitor], UBC13 polyUb inactive, MEKK2 WT-MEK5 -1.0[inhibitor], MEKK2mut PB1 HTS inactive, MEKK2wt confirm inactive, MEKK2mut confirm inactive and MEKK3-MEK5 inh inactive.
`O=c1cc(-c2cccs2)oc2ccc(Cl)cc12` gave Apaf-1 inh inactive, MEKK3 PB1 HTS inactive, UBC13 polyUb inactive, MEKK2 WT-MEK5 inactive and MEKK2mut PB1 HTS inactive.
Screening COc1ccc(CNC(C)C(=O)Nc2ccc3ccccc3c2)cc1OC (stereo not given) returned Apaf-1 inh inactive, MEKK3 PB1 HTS inactive, UBC13 polyUb inactive, MEKK2 WT-MEK5 inactive and MEKK2mut PB1 HTS inactive.
Screening Cc1cc(-c2csc(N)n2)c(C)n1-c1ccc(Cl)c(Cl)c1 returned Apaf-1 inh inactive, MEKK3 PB1 HTS 153, UBC13 polyUb inactive, MEKK2 WT-MEK5 inactive, MEKK2mut PB1 HTS inactive, MEKK2wt confirm inactive, MEKK2mut confirm inactive and MEKK3-MEK5 inh inactive.
